In ChEMBL document CHEMBL1667822, “Selective antagonists of mouse trace amine-associated receptor 1 (mTAAR1): discovery of EPPTB (RO5212773)” (Bioorg Med Chem Lett, 2011) one finds Vd and inhibition data, which are given here for one compound.

A short description of data set [1]: Volume of distribution at steady state in mouse at 2.5 mg/kg, iv. The format is ADME, organism-based. Set-up: dose 2.5 mg/kg, route intravenous. Conditions: in vivo, read-out: Vdss. The gist of the method: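 Single-dose pharmacokinetics in mice with parenteral dosing, either 2.5 mg/kg iv or 5 mg/kg ip. Drug levels were measured in plasma, with brain exposure taken as the brain/plasma concentration ratio.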

Data set [2] has as its target Substance-K receptor (Homo sapiens) (UniProt P21452). The experiment in a line: Displacement of [125I]NKA from human recombinant NK2 receptor expressed in CHO cells. Conditions: concentration not given here. The format is cell-based.
Data set [3] has as its target Thromboxane A2 receptor (Homo sapiens) (UniProt P21731). The experiment in a line: Displacement of [3H]SQ 29548 from human recombinant TXA2 receptor expressed in HEK293 cells. The class given is cell-based. Conditions: concentration not given here.
Data set [4] has as its target Galanin receptor type 2 (Homo sapiens) (UniProt O43603). The experiment in a line: Displacement of [125I]Galanin from human recombinant GAL2 receptor expressed in CHO cells. The settings on record: concentration not given here. The class given is cell-based.

Chain of Thromboxane A2 receptor (Homo sapiens) (P21731 whole entry): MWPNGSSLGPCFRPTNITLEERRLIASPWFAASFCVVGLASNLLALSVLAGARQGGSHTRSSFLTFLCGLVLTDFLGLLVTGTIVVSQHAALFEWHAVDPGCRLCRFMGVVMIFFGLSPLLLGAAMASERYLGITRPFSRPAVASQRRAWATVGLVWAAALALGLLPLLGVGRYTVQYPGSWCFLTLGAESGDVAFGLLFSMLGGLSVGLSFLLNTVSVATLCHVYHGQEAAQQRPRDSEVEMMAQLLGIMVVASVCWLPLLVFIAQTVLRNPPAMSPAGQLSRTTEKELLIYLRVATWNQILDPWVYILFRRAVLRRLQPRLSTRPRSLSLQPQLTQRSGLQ
Chain of Galanin receptor type 2 (Homo sapiens) (O43603 whole entry): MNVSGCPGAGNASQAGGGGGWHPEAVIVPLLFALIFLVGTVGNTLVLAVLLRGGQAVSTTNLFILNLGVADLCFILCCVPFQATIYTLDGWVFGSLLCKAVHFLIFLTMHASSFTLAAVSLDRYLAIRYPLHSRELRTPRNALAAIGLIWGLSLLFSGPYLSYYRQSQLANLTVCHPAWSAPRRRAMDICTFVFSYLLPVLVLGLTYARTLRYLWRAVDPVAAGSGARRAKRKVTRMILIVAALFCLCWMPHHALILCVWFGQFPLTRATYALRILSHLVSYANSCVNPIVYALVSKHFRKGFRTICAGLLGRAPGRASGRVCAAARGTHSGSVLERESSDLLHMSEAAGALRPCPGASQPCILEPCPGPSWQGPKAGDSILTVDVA
Chain of Substance-K receptor (Homo sapiens) (P21452 whole entry): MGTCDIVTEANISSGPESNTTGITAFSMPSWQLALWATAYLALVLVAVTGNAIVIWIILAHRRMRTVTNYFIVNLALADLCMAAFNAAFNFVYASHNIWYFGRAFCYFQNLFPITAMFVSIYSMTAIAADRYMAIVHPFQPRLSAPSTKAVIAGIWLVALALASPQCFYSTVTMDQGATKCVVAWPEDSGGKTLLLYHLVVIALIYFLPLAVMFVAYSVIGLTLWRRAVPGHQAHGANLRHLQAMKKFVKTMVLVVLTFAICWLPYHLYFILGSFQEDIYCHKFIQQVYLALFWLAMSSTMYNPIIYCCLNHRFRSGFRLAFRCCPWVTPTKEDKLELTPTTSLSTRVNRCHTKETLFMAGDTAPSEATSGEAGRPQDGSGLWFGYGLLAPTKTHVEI

On to `CCOc1cccc(NC(=O)c2ccc(N3CCCC3)c(C(F)(F)F)c2)c1`, for which, in data set [1], the Vd amounted to 3.7 L/kg. For the same compound, the inhibition was determined as 19% in data set [2], 8% in data set [3] and 13% in data set [4].
